# Assay results as given in ChEMBL document CHEMBL3392995, “Erinacerins C-L, isoindolin-1-ones with α-glucosidase inhibitory activity from cultures of the medicinal mushroom Hericium erinaceus” (J Nat Prod, 2015).
# How the values were obtained:
# HeLa = experiment: Cytotoxicity against human HeLa cells after 72 hrs by MTT assay; format: functional, cell-based
# How it was run: (§1)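 MTT read-out of cell viability in A549 (human lung adenocarcinoma) and HeLa (cervical cancer) cells. Values are means of three independent experiments, each run in triplicate.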
# A549 = experiment: Cytotoxicity against human A549 cells after 72 hrs by MTT assay; format: functional, cell-based; conditions: A549, 72 h; how it was run: as §1
# [1] = Inhibition of baker's yeast alpha-glucosidase using p-nitrophenyl-alpha-D-glucopyranoside as substrate incubated with enzyme for 10 mins prior to substrate challenge for 15 mins by microplate reader analysis; set-up: species or system Saccharomyces cerevisiae
# How it was run: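 Run in 96-well format, read as absorbance at 405 nm. Control used phosphate buffer in place of sample; blank used phosphate buffer in place of α-glucosidase. Inhibition (%) = [(ODcontrol − ODcontrol blank) − (ODtest − ODtest blank)]/(ODcontrol − ODcontrol blank) × 100. Acarbose served as positive control. Means of three independent experiments, each in triplicate.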
SMILES,IC50 [1] [µM],IC50 (HeLa) [µM],IC50 (A549) [µM]
C/C(=C\Cc1c(O)cc2c(c1O)CNC2=O)CC/C=C(\C)C(=O)O,> 200,> 100,> 100
C/C(=C\Cc1c(O)cc2c(c1O)CN(CCO)C2=O)CC/C=C(\C)C(=O)O,24.2,> 100,> 100
CC[C@H](C)[C@@H](C(=O)O)N1Cc2c(cc(O)c(C/C=C(\C)CC/C=C(\C)C(=O)O)c2O)C1=O,39.6,> 100,> 100
COC(=O)CC/C(C)=C/Cc1c(O)cc2c(c1O)CNC2=O,145,> 100,> 100
COC(=O)CC/C(C)=C/Cc1c(O)cc2c(c1O)CN(CCO)C2=O,97.8,> 100,> 100
O=C(O)[C@@H](Cc1ccccc1)N1Cc2ccccc2C1=O,> 200,> 100,> 100
CC[C@H](C)[C@@H](C(=O)O)N1Cc2ccccc2C1=O,> 200,> 100,> 100
CC(C)[C@@H](C(=O)O)N1Cc2ccccc2C1=O,> 200,> 100,89.7
CC(C)[C@H](C(=O)O)N1Cc2ccccc2C1=O,> 200,> 100,41.5
O=C(O)[C@H](Cc1ccccc1)N1Cc2ccccc2C1=O,> 200,> 100,> 100
C[C@H]1O[C@H](O[C@H]2[C@H](O)[C@@H](O)[C@@H](O[C@H]3[C@H](O)[C@@H](O)C(O)O[C@@H]3CO)O[C@@H]2CO)[C@H](O)[C@@H](O)[C@@H]1N[C@H]1C=C(CO)[C@@H](O)[C@H](O)[C@H]1O (some centres undefined) [ACARBOSE],383,–,–

# The next compounds have a lower IC50 [1] than those just listed; values first:
IC50 [1] [µM],SMILES,IC50 (HeLa) [µM],IC50 (A549) [µM]
19.8,COC(=O)C/C=C(\C)CCc1c(O)cc2c(c1O)CN([C@@H](Cc1ccccc1)C(=O)OC)C2=O,> 100,> 100
18.6,COC(=O)C/C=C(\C)CCc1c(O)cc2c(c1O)CN(CCO)C2=O,> 100,96.1
15.5,COC(=O)CC/C(C)=C/Cc1c(O)cc2c(c1O)CN([C@@H](Cc1ccccc1)C(=O)OC)C2=O,> 100,89.7
12.8,C/C(=C\Cc1c(O)cc2c(c1O)CN([C@H](C(=O)O)C(C)C)C2=O)CC/C=C(\C)C(=O)O,> 100,> 100
10.3,COC(=O)C/C=C(\C)CCc1c(O)cc2c(c1O)CNC2=O,> 100,> 100
5.3,COc1cc2c(c(O)c1C/C=C(\C)CCC=C(C)C)CN(CCc1ccccc1)C2=O,40.5,49
